Where a SMILES comes first, the peptide text is derived from it. [ ]: non-standard residue; d: D form.
Assays:
[1] = test system: peripheral blood mononuclear cells (PBMCs); test: Mitochondrial membrane potential of PBMCs; format: in vivo, human; conditions: for Mitochondrial membrane potential (Delta psi), contrast vs placebo (95% CI) / Percentage of dysfunctional PMBCs, contrast vs placebo (95% CI): ANCOVA; for Mitochondrial membrane potential (Delta psi), LS mean: PBMCs
In short: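 Live PBMCs were stained with JC-1 and read by flow cytometry, FL-2 for healthy and FL-1 for dysfunctional mitochondria. A fraction of cells was treated with CCCP as uncoupled positive control, and ΔΨm was calculated from FL2/FL1 ratios ×100. Blood was drawn 1 h before dosing on day 1 and 1.5 h after the final dose on day 7 (Part 1), and 1.5 h post-dose on day 27 (Part 2). Analysis was mixed-model ANCOVA with baseline as covariate.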

[2] = Plasma pharmacokinetics of SBT-020; format: in vivo, human
In short: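 Dosing was subcutaneous once daily. In Part 1, 24-h plasma profiles were taken on day 1 and at steady state (day 7); Part 2 used steady-state troughs only. Plasma aliquots were spiked with 5% aqueous formic acid, and active-arm samples were assayed by validated LC-MS (LLOQ 2.5 ng/mL). Noncompartmental analysis set pre-Cmax values below LLOQ to zero and excluded post-Cmax ones.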

MPTP‐treated mice = conditions: cited from earlier work
[3] = test system: patients with early stage HD; test: Safety: treatment-emergent adverse events, laboratory, vital signs, ECG; format: in vivo, human
In short: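 The trial was randomized and placebo-controlled in early HD. Part 1 gave 5, 15 or 25 mg subcutaneously once daily for 7 days (6 active, 2 placebo per cohort). Part 2 re-randomized patients 12:12 to 28 days. Adverse events, vitals, laboratory, ECG and physical examination were recorded on clinic days and at home visits (days 7, 14, 21 in Part 2). Plasma histamine was sampled 15 and 30 min post-dose.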

SN4741 cells = conditions: cultured SN4741 cells exposed to MPTP; cited from earlier work
rats = conditions: ischaemia/reperfusion, single dose of 4 mg/kg; cited from earlier work
[4] = test system: mitochondrial function in the visual cortex; test: 31P-MRS of the visual cortex before, during and after visual stimulation; format: in vivo, human; conditions: Part 2, 25 mg s.c. once daily 28 d
In short: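 At 3 T, a 6-cm 31P transmit/receive surface coil was placed over the visual cortex, positioned using a 10-mm water sphere on 1H images. Adiabatic pulse-acquire (TR 2 s, flip 90°) FIDs were collected for 4 min at rest (128 averages), 8 min during visual activation (256) and 8 min after (256). Time-domain fitting with prior knowledge gave PCr/ATP, Pi/PCr, Pi/ATP and pH. Scans ran on day −1 and 1.5 h post-dose on day 27; mixed-model ANCOVA used baseline as covariate.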

[5] = Part 1, 5 mg s.c. once daily 7 d
[6] = Part 1, 5 mg s.c. once daily 7 d, n=6, day 7, 1.5 h post dose
[7] = Part 1, 15 mg s.c. once daily 7 d
[8] = Part 1, 25 mg s.c. once daily 7 d
[9] = Part 2, 25 mg s.c. once daily 28 d
[10] = Part 2, 25 mg s.c. once daily 28 d, n=11, day 27, 1.5 h post dose

With `N=C(N)NCCC[C@@H](NC(=O)[C@@H](N)Cc1ccccc1)C(=O)N[C@@H](Cc1ccccc1)C(=O)N[C@@H](CCCCN)C(N)=O` [SBT‐020, H‐Phe‐D‐Arg‐Phe‐Lys‐NH2] (H-F[dR]FK-NH2) the “Mitochondrial membrane potential (Delta psi), contrast vs placebo (95% CI)” value [1, 5] was 263.528 (−1151.3, 1678.31) P = .7001, the “Percentage of dysfunctional PMBCs, contrast vs placebo (95% CI)” value (“Percentage of dysfunctional PMBCs … (95% CI)” below) [1, 5] was −1.980 (−3.819, −0.141) P = .0363% and the “Percentage of dysfunctional PMBCs, LS mean” value (from here on “Percentage … LS mean”) [1, 6] was 3.82%. For the same compound, the “Mitochondrial membrane potential (Delta psi), LS mean” value [1, 6] was 3162.27, the “Mitochondrial membrane potential (Delta psi), contrast vs placebo (95% CI)” value [1, 7] was −16.375 (−1411.2, 1378.48) P = .9806 and the “Percentage of dysfunctional PMBCs … (95% CI)” value [1, 7] was −3.002 (−4.980, −1.025) P = .0051%. The “Percentage … LS mean” value ([1]; Part 1, 15 mg s.c. once daily 7 d, n=6, day 7, 1.5 h post dose) was 2.80%, the “Mitochondrial membrane potential (Delta psi), contrast vs placebo (95% CI)” value [1, 8] was 1513.21 (114.067, 2912.36) P = .0356 and the “Percentage of dysfunctional PMBCs … (95% CI)” value [1, 8] was −2.052 (−3.894, −0.210) P = .0310%. The “Percentage … LS mean” value ([1]; Part 1, 25 mg s.c. once daily 7 d, n=6, day 7, 1.5 h post dose) was 3.75%, the “Mean percentage of dysfunctional PBMCs after 7 days of treatment” value (from here on “Mean percentage … after 7 days of treatment”) ([1]; Part 1, 5‐mg cohort, baseline mean 3.2) was 3.4% and the “Mean ∆Ψm after 7 days of treatment” value ([1]; Part 1, 5‐mg cohort, baseline mean 2956) was 2948. For the same compound, the “Mean percentage … after 7 days of treatment” value ([1]; Part 1, 15‐mg cohort, baseline mean 4.3) was 3.8%, the “Mean ∆Ψm after 7 days of treatment” value ([1]; Part 1, 15‐mg cohort, baseline mean 3,316) was 3,282 and the “Mean percentage … after 7 days of treatment” value ([1]; Part 1, 25‐mg cohort, baseline mean 3.2) was 3.4%. The “Mean ∆Ψm after 7 days of treatment” value ([1]; Part 1, 25‐mg cohort, baseline mean 3715) was 5279, the “Mitochondrial membrane potential (Delta psi), contrast vs placebo (95% CI)” value [1, 9] was 1065.4 (−495.2, 2626.0) P = .17 and the “Percentage of dysfunctional PMBCs … (95% CI)” value [1, 9] was −0.75 (−3.93, 2.42) P = .62%. For the same compound, the “Percentage … LS mean” value [1, 10] was 4.08%, the “Mitochondrial membrane potential (Delta psi), LS mean” value [1, 10] was 4090.47 and the “Mean percentage of dysfunctional PBMCs after 28 days of treatment” value ([1]; Part 2, active group 25 mg, baseline mean 4.6) was 4.2%. For the same compound, the “Mean ∆Ψm after 28 days of treatment” value ([1]; Part 2, active group 25 mg, baseline mean 3770) was 4124, the “Exposure higher between day 1 and day 7” value ([2]; Part 1, 25‐mg dose cohort) was “approximately 10%” and the Accumulation ([2]; Part 2, weekly trough samples, 28 days of daily 25 mg s.c.) was “did not accumulate”. The “Median percentage of extrapolated AUC” value ([2]; Part 1 day 7, 15‐mg cohort) was “less than 2%”, the “Apparent elimination half‐life” value ([2]; Part 1 day 7, 15‐mg cohort, mean) was 3.94 h and the “Median percentage of extrapolated AUC” value ([2]; Part 1 day 7, 25‐mg cohort) was “less than 2%”. For the same compound, the Tmax ([2]; human, plasma, sc) was roughly 1 h, the “Dose proportionality of exposure” value ([2]; once daily subcutaneous administration) was “dose‐proportional exposure” and the “Attenuation of MPTP‐induced dopamine depletion” value (MPTP‐treated mice; MPTP‐treated mice, single dose of 4 mg/kg) was 40%. For the same compound, the “Neuroprotection in the striatum” value (MPTP‐treated mice; acute MPTP model, peripheral administration at 5 mg/kg, ref not given) was “sufficient to achieve neuroprotection”, the “Effect in MPTP‐induced mouse model of Parkinson's disease” value (MPTP‐treated mice; given systemically) was “effective in attenuating injury and improving neurotransmitter release” and the Overall safety ([3]; 5, 15, 25 mg s.c. once daily 7 d and 25 mg 28 d) was “safe in all dose levels”. The Plasma histamine levels ([3]; 15 and 30 minutes after administration) was “not elevated”, the “Severity of injection site reactions” value ([3]; Parts 1 and 2, developed within a few minutes of dosing, resolved within the hour) was “mild” and the “Cell viability and apoptosis” value (SN4741 cells) was “improved cell viability and reduced apoptosis”. For the same compound, the “Infarct size and myocardial lipid peroxidation” value (rats) was “significantly reduced”, the “Effect on brain mitochondrial function compared to placebo” value [4] was “No overall statistically significant effect” and the “PCr/ATP after visual stimulation (central 31P‐MRS), contrast vs placebo (95% CI)” value ([4]; ANCOVA) was −0.02 (−0.1, 0.05) P = .57. For the same compound, the “Pi/ATP after visual stimulation (central 31P‐MRS), contrast vs placebo (95% CI)” value ([4]; ANCOVA) was 0.0073 (−0.0270, 0.0415) P = .6613, the “Pi/ATP before visual stimulation (central 31P‐MRS), contrast vs placebo (95% CI)” value ([4]; ANCOVA) was −0.002 (−0.02, 0.02) P = .80 and the “Pi/ATP during visual stimulation (central 31P‐MRS), contrast vs placebo (95% CI)” value ([4]; ANCOVA) was −0.004 (−0.02, 0.01) P = .57. For the same compound, the “Pi/PCr after visual stimulation (central 31P‐MRS), contrast vs placebo (95% CI)” value ([4]; ANCOVA) was 0.02 (−0.02, 0.06) P = .32.
